Converted amounts (≈) assume the structure as drawn.
Legend:
Staphylococcus aureus = assay: In vitro antifungal activity against Staphylococcus aureus (ATCC 13709); format: functional
Candida albicans = assay: In vitro antifungal activity against Candida albicans (ATCC 10231); format: functional
[1] = system: Mycolicibacterium smegmatis; assay: In vitro antifungal activity against Mycobacterium smegmatis (ATCC 607); format: functional
Escherichia coli = assay: In vitro antifungal activity against Escherichia coli (ATCC 9637); format: functional
[2] = system: Salmonella enterica subsp. enterica serovar Gallinarum; assay: In vitro antifungal activity against Salmonella gallinarum (ATCC 9184); format: functional
Klebsiella pneumoniae = assay: In vitro antifungal activity against Klebsiella pneumoniae AD (ATCC 10031); format: functional
Nucleic Acid = assay: In vitro DNA gyrase inhibition activity; format: nucleic-acid assay
How it was run: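 DNA gyrase holoenzyme, purified using a heparin-Sepharose affinity column in place of the DEAE-cellulose step. Supercoiling of relaxed ColE1 plasmid was run on 1% agarose horizontal gels. Relaxed and supercoiled bands were quantified by densitometry of photographic negatives. Because inhibition is noncompetitive, Ki was taken as the concentration giving 50% inhibition of supercoil band formation.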

Row | MIC (Staphylococcus aureus) | MIC (Candida albicans) | MIC [1] | MIC (Escherichia coli) | MIC [2] | MIC (Klebsiella pneumoniae) | Ki (concentration giving 50% inhibition of gyrase supercoiling) (Nucleic Acid) | Structure (SMILES)
1 | 500 µg/mL (≈ 1940 µM) | > 500 µg/mL | 500 µg/mL (≈ 1940 µM) | > 500 µg/mL | 500 µg/mL (≈ 1940 µM) | > 500 µg/mL | 300 µg/mL | CC1(C)C=C(C(=O)O)C(=O)c2cc3c(cc21)CCO3
2 | > 100 µg/mL | > 100 µg/mL | > 100 µg/mL | > 100 µg/mL | > 100 µg/mL | > 100 µg/mL | > 1000 µg/mL | COc1cc2c(cc1OC)C(C)(C)C=C(C(=O)O)C2=O
3 | > 100 µg/mL | > 100 µg/mL | > 100 µg/mL | > 100 µg/mL | > 100 µg/mL | > 100 µg/mL | 300 µg/mL | CC1(C)C=C(C(=O)O)C(=O)c2ccc3c(c21)OCC3
4 | 6.25 µg/mL (≈ 28.9 µM) | > 250 µg/mL | 50 µg/mL (≈ 231 µM) | > 250 µg/mL | 50 µg/mL (≈ 231 µM) | > 250 µg/mL | 2000 µg/mL | CC1(C)C=C(C(=O)O)C(=O)c2ccccc21

Further lines, the compound ahead of its results:

Row | Structure (SMILES) | MIC (Staphylococcus aureus) | MIC (Candida albicans) | MIC [1] | MIC (Escherichia coli) | MIC [2] | MIC (Klebsiella pneumoniae) | Ki (concentration giving 50% inhibition of gyrase supercoiling) (Nucleic Acid)
5 | CCn1cc(C(=O)O)c(=O)c2cc3c(cc21)OCO3 [OXOLINIC ACID] | 3.13 µg/mL (≈ 12 µM) | > 100 µg/mL | 50 µg/mL (≈ 191 µM) | 0.78 µg/mL (≈ 2.99 µM) | 0.78 µg/mL (≈ 2.99 µM) | < 0.1 µg/mL | –
6 | CC1(C)C=C(C(=O)O)C(=O)c2cc3c(cc21)OCO3 | 500 µg/mL (≈ 1920 µM) | > 500 µg/mL | 500 µg/mL (≈ 1920 µM) | > 500 µg/mL | 500 µg/mL (≈ 1920 µM) | > 500 µg/mL | 300 µg/mL
7 | CCn1cc(C(=O)O)c(=O)c2ccc(C)nc21 [NALIDIXIC ACID] | 100 µg/mL (≈ 431 µM) | > 100 µg/mL | > 100 µg/mL | 12.5 µg/mL (≈ 53.8 µM) | 12.5 µg/mL (≈ 53.8 µM) | 3.13 µg/mL (≈ 13.5 µM) | –

Source: ChEMBL document CHEMBL1122583, “Structure-activity relationships among DNA gyrase inhibitors. Synthesis and biological evaluation of 1,2-dihydro-4, 4-dimethyl-1-oxo-2-naphthalenecarboxylic acids as 1-carba bioisosteres of oxolinic acid” (1984)
